{"source": "ChEMBL document CHEMBL5352427", "about": "“Isoquinolone derivatives as lysophosphatidic acid receptor 5 (LPA5) antagonists: Investigation of structure-activity relationships, ADME properties and analgesic effects” (Eur J Med Chem, 2022)", "key": {"Rattus norvegicus [1]": {"tested_on": "Rattus norvegicus", "assay": "Antinociceptive activity against in opioid-induced hyperalgesia Sprague-Dawley rat model assessed as reduction in mechanical hyperalgesia induced hypersensitivity at 5.6 to 17.8 mg/kg, ip and measured after 5 hrs", "type": "functional, organism-based", "settings": "dose 5.6-17.8 mg/kg", "outline": "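Opioid-induced hyperalgesia: after baselines on D−1 and D0, rats given four s.c. fentanyl injections of 0.06 mg/kg at 15 min intervals (0.24 mg/kg total); paw withdrawal thresholds tested after i.p. drug on days 1–2 post-fentanyl.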"}, "[2]": {"molecular_target": "Lysophosphatidic acid receptor 1 (Homo sapiens) (UniProt Q92633)", "sequence (Q92633 whole entry)": "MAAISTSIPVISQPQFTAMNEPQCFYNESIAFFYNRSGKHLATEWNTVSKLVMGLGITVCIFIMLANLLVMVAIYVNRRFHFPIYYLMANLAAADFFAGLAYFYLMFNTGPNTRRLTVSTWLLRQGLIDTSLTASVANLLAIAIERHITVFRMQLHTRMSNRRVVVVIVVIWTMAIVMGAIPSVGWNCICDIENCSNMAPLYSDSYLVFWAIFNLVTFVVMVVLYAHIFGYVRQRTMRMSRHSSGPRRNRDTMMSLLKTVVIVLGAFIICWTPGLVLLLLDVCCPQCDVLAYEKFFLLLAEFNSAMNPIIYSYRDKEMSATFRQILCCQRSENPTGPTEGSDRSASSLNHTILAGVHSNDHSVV", "assay": "Antagonist activity at human LPA1 receptor expressed in CHO cells assessed as inhibition of LPA-induced calcium mobilization at 10 uM incubated for 15 mins by FLIPR analysis relative to control", "type": "functional, cell-based", "outline": "(§1)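 Calcium mobilization in CHO cells overexpressing LPA1, LPA2 or LPA3, run by a contract lab under its own protocols; compounds tested at single 10 μM.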"}, "Rattus norvegicus [3]": {"tested_on": "Rattus norvegicus", "assay": "Antiallodynic activity in CCI surgery neuropathic pain induced Sprague-Dawley rat neuropathic pain model assessed as reversal of hypersensitivity condition at 17.8 mg/kg, ip measured after 10 days", "type": "functional", "settings": "time 10 day", "outline": "(§2)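 Adult male Sprague-Dawley rats (230–280 g, n=6/group) given CCI under i.p. ketamine 75 mg/kg/xylazine 5 mg/kg: four chromic gut ligatures about 1 mm apart on the right sciatic nerve. Drug given i.p. (1–2 ml/kg) in 20% DMSO/10% emulphor/saline. Mechanical paw withdrawal threshold measured every 30 min (26 g cutoff). Reported as mean ± SEM, two-way ANOVA.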"}, "[4]": {"assay": "Apparent permeability across apical to basolateral side in MDCK-MDR1 cells incubated for 90 mins by LC-MS/MS analysis", "type": "ADME, cell-based, Canis lupus familiaris", "settings": "dog, mdck-mdr1, 1.5 h", "outline": "(§3)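 MDCK-MDR1 cells (passage 5) grown 3 days on Transwell polycarbonate inserts; transport buffer HBSS/10 mM HEPES/0.25% BSA pH 7.4, 30 min preincubation 37 °C with TEER check. 10 μM test article added apical (A-to-B) or basolateral (B-to-A); receiver sampled at 30, 60, 90 min, LC-MS/MS. Papp = (dQ/dt)/(A·Ci); efflux ratio B-to-A/A-to-B. Atenolol, propranolol, digoxin references.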"}, "Rattus norvegicus [5]": {"tested_on": "Rattus norvegicus", "assay": "Antiallodynic activity in CCI surgery neuropathic pain induced ip dosed Sprague-Dawley rat hyperalgesia model assessed as reduction in mechanical allodynia by measuring reduction in paw threshold measured after 10 days", "type": "functional, organism-based", "settings": "dose 3.2-17.8 mg/kg, time 10.0 day", "outline": "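Male Sprague-Dawley rats (n=6), ketamine/xylazine anesthesia; four chromic gut ligatures ~1 mm apart around the right sciatic nerve. Drugs i.p. in DMSO/emulphor/saline (AS2717638 in propylene glycol vehicle), single or cumulative dosing with paw withdrawal threshold (cut-off 26 g) measured every 30 min.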"}, "[6]": {"molecular_target": "Lysophosphatidic acid receptor 2 (Homo sapiens) (UniProt Q9HBW0)", "sequence (Q9HBW0 whole entry)": "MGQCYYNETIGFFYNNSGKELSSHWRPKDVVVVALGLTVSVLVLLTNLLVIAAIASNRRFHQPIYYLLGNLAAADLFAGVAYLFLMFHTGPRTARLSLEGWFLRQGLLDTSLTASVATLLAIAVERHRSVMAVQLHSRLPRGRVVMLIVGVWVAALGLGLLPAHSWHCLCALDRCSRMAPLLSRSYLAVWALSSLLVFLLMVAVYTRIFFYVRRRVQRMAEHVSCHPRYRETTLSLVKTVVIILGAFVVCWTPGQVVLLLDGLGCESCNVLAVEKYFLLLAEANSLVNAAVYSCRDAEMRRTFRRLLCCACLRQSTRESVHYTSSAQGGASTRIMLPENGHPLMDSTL", "assay": "Antagonist activity at human LPA2 receptor expressed in CHO cells assessed as inhibition of LPA-induced calcium mobilization at 10 uM incubated for 15 mins by FLIPR analysis relative to control", "type": "functional, cell-based", "outline": "as §1"}, "[7]": {"assay": "Effect on locomotory activity in opioid-induced hyperalgesia Sprague-Dawley rat model at 17.8 mg/kg, ip measured for 60 mins by infrared motion-sensor analysis", "type": "toxicity, organism-based", "settings": "in vivo, 1 h", "outline": "(§4)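 Handled ≥3 days; rats pretreated 60 min with vehicle or 17.8 mg/kg i.p., then placed in activity chambers and locomotion recorded for 60 min.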"}, "[8]": {"molecular_target": "T1, Lysophosphatidic acid receptor 5 (Homo sapiens, UniProt Q9H1C0)", "T1 sequence (Q9H1C0 whole entry)": "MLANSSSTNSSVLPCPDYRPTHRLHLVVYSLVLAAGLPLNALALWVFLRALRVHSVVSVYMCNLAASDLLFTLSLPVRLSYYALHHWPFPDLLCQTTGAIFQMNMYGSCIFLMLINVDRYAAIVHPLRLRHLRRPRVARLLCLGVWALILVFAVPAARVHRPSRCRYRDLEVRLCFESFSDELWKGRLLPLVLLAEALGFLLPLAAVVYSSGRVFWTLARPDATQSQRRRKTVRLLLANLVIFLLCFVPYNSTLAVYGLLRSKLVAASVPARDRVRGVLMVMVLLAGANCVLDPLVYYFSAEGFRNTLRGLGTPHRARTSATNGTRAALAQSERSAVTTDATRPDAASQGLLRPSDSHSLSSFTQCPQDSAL", "assay": "Antagonist activity at human LPA5 receptor expressed in RH7777 cells assessed as inhibition of EC80 concentration of hexadecyl LPA-induced calcium mobilization incubated for 15 mins by FLIPR method", "type": "functional, cell-based"}, "[9]": {"molecular_target": "T1, Lysophosphatidic acid receptor 5", "assay": "Antagonist activity at human LPA5 receptor expressed in RH7777 cells assessed as inhibition of EC80 concentration of LPA-induced cAMP accumulation preincubated for 30 mins followed by Eu-cAMP tracer addition and measured after 1 hr by TR-FRET assay relative to hexadecyl LPA", "type": "functional, cell-based", "settings": "filed as antagonist", "outline": "(§5)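 hLPA5-RH7777 cells, switched to 0.2% FBS medium 20 h prior, lifted with versene, 2,000 cells/well in HBSS/5 mM HEPES/0.1% BSA/0.5 mM IBMX pH 7.4. Compound dilutions with hexadecyl LPA 16:0 EC80 (300 nM) plus forskolin, 30 min room temperature; LANCE Ultra Eu-cAMP tracer/ULight-anti-cAMP 1 h; TR-FRET 665 nm converted to cAMP via standard curve. Three-parameter logistic IC50; ≥3 experiments in duplicate.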"}, "[10]": {"molecular_target": "T2, Lysophosphatidic acid receptor 3 (Homo sapiens) (UniProt Q9UBY5)", "T2 sequence (whole entry)": "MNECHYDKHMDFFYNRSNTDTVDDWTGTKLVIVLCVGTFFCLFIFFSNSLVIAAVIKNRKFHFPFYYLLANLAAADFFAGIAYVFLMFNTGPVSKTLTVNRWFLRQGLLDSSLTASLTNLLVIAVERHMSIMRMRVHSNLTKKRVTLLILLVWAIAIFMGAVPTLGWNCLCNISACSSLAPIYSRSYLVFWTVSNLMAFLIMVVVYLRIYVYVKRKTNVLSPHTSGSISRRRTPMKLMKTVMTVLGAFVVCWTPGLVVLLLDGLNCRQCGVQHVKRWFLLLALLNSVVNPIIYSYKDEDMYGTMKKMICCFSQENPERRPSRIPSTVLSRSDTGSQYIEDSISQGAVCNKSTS", "assay": "Antagonist activity at human LPA3 receptor expressed in CHO cells assessed as inhibition of LPA-induced calcium mobilization at 10 uM incubated for 15 mins by FLIPR analysis relative to control", "type": "functional, cell-based", "outline": "as §1"}, "[11]": {"assay": "Substrate activity at P-glycoprotein (unknown origin) in MDCK-MDR1 cells assessed as efflux ratio of apparent permeability across basolateral to apical over apical to basolateral side measured after 90 mins by LC-MS/MS analysis", "type": "ADME, cell-based, Canis lupus familiaris", "settings": "dog, mdck-mdr1, 1.5 h", "outline": "as §3"}, "[12]": {"assay": "Aqueous solubility of compound at pH 7.4", "type": "physicochemical", "settings": "aqueous medium", "outline": "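Kinetic solubility: 20 mM DMSO stock diluted into PBS (1 mM KH2PO4, 3 mM Na2HPO4, 155 mM NaCl) to a target of 400 μM; triplicates quantified by LC-MS/MS against matrix-matched standards.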"}, "[13]": {"assay": "Drug concentration in Sprague-Dawley rat brain at 17.8 mg/kg, ip measured after 30 mins by LC-MS/MS analysis", "type": "ADME, organism-based", "settings": "read-out: Ct", "outline": "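Male Sprague-Dawley rats (258–277 g) given 17.8 mg/kg i.p. in 5% Cremophor/5% ethanol/saline; at 30 min two rats anesthetized with isoflurane, cardiac blood taken, PBS-perfused; brains homogenized 1:4 (w/v) in 25% isopropanol and quantified by LC-MS/MS.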"}, "Rattus norvegicus [14]": {"tested_on": "Rattus norvegicus", "assay": "Antiallodynic activity against CFA-induced Sprague-Dawley rat inflammatory pain model assessed as reduction in paw withdrawal threshold at 17.8 mg/kg measured after 5 hrs", "type": "functional, organism-based", "outline": "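Adult male Sprague-Dawley rats (230–280 g, n=6/group); 0.1 ml CFA injected into right hind paw. Compounds i.p. (1–2 ml/kg) in 20% DMSO/10% emulphor/saline; AS2717638 in 30% propylene glycol vehicle. Mechanical paw withdrawal threshold (cut-off 26 g) measured every 30 min after single dose; two-way ANOVA, mean ± SEM.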"}, "[15]": {"molecular_target": "T1, Lysophosphatidic acid receptor 5", "assay": "Antagonist activity at human LPA5 receptor expressed in RH7777 cells assessed as inhibition of EC80 concentration of LPA-induced cAMP accumulation preincubated for 30 mins followed by Eu-cAMP tracer addition and measured after 1 hr by TR-FRET assay", "type": "functional, cell-based", "outline": "as §5"}, "[16]": {"molecular_target": "T1, Lysophosphatidic acid receptor 5", "assay": "Antagonist activity at human LPA5 receptor expressed in RH7777 cells assessed as inhibition of EC80 concentration of hexadecyl LPA-induced calcium mobilization incubated for 15 mins by FLIPR method relative to hexadecyl LPA", "type": "functional, cell-based", "settings": "filed as antagonist"}, "[17]": {"molecular_target": "T1, Lysophosphatidic acid receptor 5", "assay": "Agonist activity at human LPA5 receptor expressed in RH7777 cells assessed as calcium mobilization incubated for 15 mins by FLIPR method", "type": "functional, cell-based", "outline": "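RH7777 cells stably expressing hLPA5, plated 20,000/well in 0.2% FBS medium 18–20 h, loaded 45 min at 37 °C with Calcium 5 dye in HBSS/20 mM HEPES/2.5 mM probenecid pH 7.4. […] Duplicates.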"}, "Rattus norvegicus [18]": {"tested_on": "Rattus norvegicus", "assay": "Antiallodynic activity in CCI surgery-induced Sprague-Dawley rat neuropathic pain model assessed as reduction in paw withdrawal threshold at 17.8 mg/kg, ip measured after 5 hrs", "type": "functional", "set-up": "scale not given: the % may be the effect or the level left", "outline": "as §2"}, "[19]": {"assay": "Effect on locomotory activity in CCI surgery-neuropathic pain induced Sprague-Dawley rat model at 17.8 mg/kg, ip measured for 60 mins by infrared motion-sensor analysis", "type": "toxicity, organism-based", "settings": "in vivo, 1 h", "outline": "as §4"}, "[20]": {"molecular_target": "Lysophosphatidic acid receptor 4 (Homo sapiens) (UniProt Q99677)", "sequence (Q99677 whole entry)": "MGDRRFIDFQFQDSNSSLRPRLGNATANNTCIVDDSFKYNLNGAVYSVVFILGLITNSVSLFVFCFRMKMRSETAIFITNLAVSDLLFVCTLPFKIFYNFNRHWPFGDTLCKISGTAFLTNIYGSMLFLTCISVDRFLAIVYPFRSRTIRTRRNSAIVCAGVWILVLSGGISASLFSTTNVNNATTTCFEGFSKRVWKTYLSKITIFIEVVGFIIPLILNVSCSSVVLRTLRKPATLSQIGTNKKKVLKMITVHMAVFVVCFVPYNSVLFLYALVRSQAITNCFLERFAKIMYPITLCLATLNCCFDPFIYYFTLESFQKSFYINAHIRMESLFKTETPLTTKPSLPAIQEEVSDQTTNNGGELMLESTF", "assay": "Antagonist activity at human LPA4 receptor expressed in CHO cells assessed as inhibition of LPA-induced calcium accumulation preincubated for 30 mins followed by Eu-cAMP tracer addition and measured after 1 hr by TR-FRET assay relative to hexadecyl LPA", "type": "functional, cell-based"}}, "note": "Active and inactive are the calls of the source."}
{"smiles": "C#CC1CCN(C(=O)c2cn(-c3ccc4scc(C)c4c3)c(=O)c3cc(OC)c(OC)cc23)CC1", "values": [{"measurement": "Activity", "setting": "Rattus norvegicus [1]", "value": "Active"}, {"measurement": "inhibition", "setting": "[2]", "value": "< 50", "unit": "%"}, {"measurement": "Activity", "setting": "Rattus norvegicus [3]", "value": 100, "unit": "%"}, {"measurement": "Papp", "setting": "[4]", "value": "31.1 10^-6 cm/s"}, {"measurement": "Activity", "setting": "Rattus norvegicus [5]", "value": "Dose-Dependent Effect"}, {"measurement": "inhibition", "setting": "[6]", "value": "< 50", "unit": "%"}, {"measurement": "Activity", "setting": "[7]", "value": "Non-Toxic"}, {"measurement": "IC50", "setting": "[8]", "value": 32, "unit": "nM"}, {"measurement": "inhibition", "setting": "[9]", "value": 100, "unit": "%"}, {"measurement": "inhibition", "setting": "[10]", "value": "< 50", "unit": "%"}, {"measurement": "Ratio", "setting": "[11]", "value": 1.2}, {"measurement": "solubility kinetic", "setting": "[12]", "value": 19.5, "unit": "µM"}, {"measurement": "concentration at 0.5 h", "setting": "[13]", "value": 652, "unit": "ng/mL"}, {"measurement": "Activity", "setting": "Rattus norvegicus [14]", "value": "Active"}, {"measurement": "IC50", "setting": "[15]", "value": 350, "unit": "nM"}, {"measurement": "inhibition", "setting": "[16]", "value": 107, "unit": "%"}, {"measurement": "Activity", "setting": "[17]", "value": "inactive"}, {"measurement": "Activity", "setting": "Rattus norvegicus [18]", "value": 100, "unit": "%"}, {"measurement": "Activity", "setting": "[19]", "value": "Non-Toxic"}, {"measurement": "inhibition", "setting": "[20]", "value": "< 50", "unit": "%"}]}
